Measured values as given in article PMC9076386 (RSC Advances, 2019).

Experiments:
Format in all cases: cell-based
SKOV3 cells = assay: MTT cytotoxicity assay, SKOV3; conditions: Homo sapiens, SK-OV-3, read-out: IC50 SKOV3
Outline: (§1)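 Human lines were grown in RPMI 1640 with 10% FBS at 37 °C and 5% CO2; MCF-7 medium also had glutamine, HEPES and pyruvate. Log-phase cells were seeded, preincubated for 24 h, then treated for 72 h with DMSO-dissolved test compound at 0, 1.25, 2.5, 5, 10 or 20 μM. MTT (5 mg mL−1 stock) was added for 4 h, formazan was dissolved in DMSO and OD was read at 550 nm.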

HepG2 cells = assay: MTT cytotoxicity assay, HepG2; conditions: Homo sapiens, HepG2, read-out: IC50 HepG2
Outline: as §1

HeLa cells = assay: MTT cytotoxicity assay, HeLa; conditions: Homo sapiens, read-out: IC50 Hela
Outline: as §1

Structure (SMILES): CC(=O)O[C@H]1C(=O)[C@@]2(C)[C@H]([C@H](OC(=O)c3ccccc3)[C@]3(O)C[C@H](OC(=O)[C@H](O)[C@@H](NC(=O)c4ccccc4)c4ccccc4)C(C)=C1C3(C)C)[C@]1(OC(C)=O)CO[C@@H]1C[C@@H]2O [Paclitaxel]
- IC50 (SKOV3 cells): 3.8 nM
- IC50 (HepG2 cells): 1.5 nM
- IC50 (HeLa cells): 3 nM
